This is a sample that favours compounds with a hit; in the whole collection about 5.2% have one here.
Ecoli tolC = E. coli tolC mutant growth inhibition; E. coli BW25113 tolC mutant growth, OD615; growth inhibition, % at 10 µM (by protocol); 65,000 compounds, 2.2% hits; AID 573;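 active = growth inhibition at or above a cutoff equal to the mean over every tested compound plus 3 SD, cut at about 60% in these data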;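 also: growth measured after 20 h incubation at 37 °C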
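Test system: E. coli BW25113 ΔtolC::kan bacteria; incubation: 37 °C, 20 h exposure; medium: LB broth supplemented with 50 µg/mL kanamycin; read-out basis: percent growth inhibition; signal: A615 absorbance measurement; compound: 10 µM final, single dose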
M1 antag = antagonists of rat M1 muscarinic receptor. B-score at 10 µM. CHO-M1 cells, Fluo-4 calcium, ACh EC80 antagonist mode; stronger effect = lower value. 64,000 compounds, 3.4% hits. AID 628;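 active = calcium fluorescence response, raw or row-and-column corrected B-score, differing from the plate sample mean either way at a set confidence level, mostly lower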
Target sequence (P08482 whole entry, looked up): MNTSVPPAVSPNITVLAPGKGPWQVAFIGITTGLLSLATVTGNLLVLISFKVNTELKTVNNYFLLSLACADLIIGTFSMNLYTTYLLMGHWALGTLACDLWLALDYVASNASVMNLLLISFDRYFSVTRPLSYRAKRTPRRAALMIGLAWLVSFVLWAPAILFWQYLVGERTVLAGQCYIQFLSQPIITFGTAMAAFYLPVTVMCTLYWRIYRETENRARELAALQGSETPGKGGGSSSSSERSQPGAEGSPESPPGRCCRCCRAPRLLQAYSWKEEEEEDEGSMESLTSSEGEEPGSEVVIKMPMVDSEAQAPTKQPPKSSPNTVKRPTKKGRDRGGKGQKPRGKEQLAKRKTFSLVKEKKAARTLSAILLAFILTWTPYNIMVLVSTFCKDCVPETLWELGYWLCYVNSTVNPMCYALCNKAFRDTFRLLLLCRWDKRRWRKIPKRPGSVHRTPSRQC
AP complement = orthogonal test for alternative complement pathway inhibitors; Human serum alternative complement pathway, LPS-coated ELISA, C3 deposition; tested in compound mixtures; inhibition, % at 5 µM; 62,000 compounds, 0.08% hits;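 active = inhibition above 30% in each of the two pooled mixtures holding the compound, so the lower value exceeds 30%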
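Assay system: Human serum alternative complement pathway, C3 deposition on LPS-coated wells | Incubation: 1 h serum-compound exposure at 37 °C | Doses: 5 µM per compound in ten-compound mixtures | Read-out: Percent inhibition | Technique: ELISA with HRP anti-human C3 antibody, TMB substrate, absorbance 450 nm | Replication: Two pool placements per compound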
Ecoli WT expand = E. coli BW25113 growth inhibition, expanded screen; OD600 absorbance; 98,000 compounds, 0.15% hits; AID 710; growth inhibition, % at 100 µM;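 active = growth inhibition above about 50% at one test dose, limit read from the data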;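 also: growth measured after 20 h incubation at 37 °C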
WNV NS2B-NS3 inh = WNV NS2B-NS3 proteinase inhibition; P06935; WNV NS2B-NS3 protease, fluorogenic substrate Ex360/Em465; stronger effect = lower value; z-score (no concentration beside the values); 65,000 compounds, 0.18% hits; AID 577; in the data active = z-score below about -3
M1 agonist = agonists of M1 muscarinic receptor; CHO-M1 cells, Fluo-4 calcium fluorescence, agonist mode; stronger effect = higher value; B-score at 10 µM; 64,000 compounds, 3% hits; AID 626;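 active = fluorescence rise, raw or as B-score row- and column-corrected plate score, outside the 99.7% band of its plate's samples, either direction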
Large screens that a line does not name were inactive.

COc1ccc(N(C(=O)c2ccn[nH]2)C(C(=O)NC(C)(C)C)c2ccc(F)cc2)cc1 (stereo not given)	none (no result: Ecoli tolC, M1 antag, AP complement, WNV NS2B-NS3 inh, M1 agonist)
CC1CCc2c(C(=O)Oc3cccc(-n4cnnn4)c3)csc2C1 (stereo not given)	Ecoli tolC 68.9
COCCN(C(=O)C(C)C)c1nnc(-c2cccc(C)c2)s1	none
Cc1nn(Cc2ccc(Cl)c(Cl)c2)c(C)c1NC(=O)c1noc2c1CCCCC2	none
CCCCn1cc(SCC(=O)O)c2ccccc21	M1 antag 21
O=C(CCNc1ccc(F)cc1)c1ccco1	none
COC(=O)C1=C(C)NC(=O)NC1c1ccccc1 (stereo not given)	none
COC(=O)c1ccc(NC(=O)CN2CCN(c3cccc(Cl)c3)CC2)cc1	Ecoli tolC 75.0
CCC(C)(C)n1nnnc1C(c1ccc(C)cc1)N(Cc1ccco1)Cc1cccs1 (stereo not given)	none (no result: Ecoli tolC, M1 antag, AP complement, WNV NS2B-NS3 inh, M1 agonist)
Cc1cccc(C)c1NC(=O)CSc1nnc([C@H](C)NC(=O)OC(C)(C)C)o1	none
Cc1nnc(NC(=O)c2ccc(S(=O)(=O)N(C)Cc3ccccc3)cc2)o1	Ecoli tolC 74.5
c1coc(-c2nnc3sc(-c4cccs4)nn23)c1	none (no result: AP complement)
O=C(Nc1cccc(-c2nnc(-c3ccccc3)o2)c1)c1ccc(Br)o1	Ecoli tolC 84
CCOC(=O)/C=C/S(=O)(=O)c1ccc(NC(C)=O)cc1	M1 antag 1.9
Cc1sc2nc(SCC(=O)c3cc(C)n(CC4CCCO4)c3C)n(C(C)C)c(=O)c2c1C (stereo not given)	none
Cc1sc2nc(-c3cccs3)nc(N3CCCN(C)CC3)c2c1C	M1 antag -2.2 (no result: Ecoli WT expand)
CCOC(=O)Cc1nnc2c(Nc3ccc(C)cc3)nc3nonc3n12	none
CCCCC(=O)c1c(O)c2ccccc2oc1=O	Ecoli tolC 99
CCCN(CCC)C(=O)CSc1nc2ccccc2c(=O)n1C1CCCC1	Ecoli tolC 77.3
CCc1cccc2c(C#N)cn(CC(=O)NCCOC)c12	none
Cc1ccc(-c2nc(CSCC(=O)N3CCOCC3)c(C)o2)cc1	none (no result: AP complement)
CCOC(=O)Cc1ccc(NS(=O)(=O)c2ccc(SC)cc2)cc1	Ecoli tolC 69.9
CC1=C(C(=O)N2CCOCC2)C(c2ccccc2F)C2=C(CCCC2=O)N1 (stereo not given)	none
O=C(CC1CCCCC1)c1c(O)c2ccccc2oc1=O	Ecoli tolC 100
O=C(Nc1ccc(Cl)cc1)N(Cc1cccs1)Cc1cccs1	Ecoli tolC 95
COC(=O)C1=C(C)NC(C)=C(C(=O)OC)C1c1ccccc1OCc1c(C)no[n+]1[O-]	none
CCN(C1CCCCC1)S(=O)(=O)c1ccc(OC)c(C)c1	Ecoli tolC 92
O=c1n(Cc2ccccc2)c2cc(Cl)cnc2n1Cc1ccccc1	Ecoli tolC 88.8
COc1cccc(CNC(=O)C2CCN(S(=O)(=O)c3ccc4c(c3)CCC(=O)N4)CC2)c1	WNV NS2B-NS3 inh -3.3
CCOc1ccccc1N1CCN(Cc2ccc(Br)s2)CC1	Ecoli tolC 97
O=C(O)CCC(=O)Nc1ccc(Br)c(Cl)c1	none (no result: Ecoli tolC, M1 antag, AP complement, WNV NS2B-NS3 inh, M1 agonist)
N#CC1=C(N)C(C#N)(C#N)[C@H](c2ccoc2)[C@H]2CN(Cc3ccccc3)CC=C12	M1 agonist 26
Cc1ccc(C(=O)NC(=S)Nc2ccc(S(=O)(=O)N3CCN(C)CC3)cc2)cc1	none (no result: Ecoli tolC, M1 antag, AP complement, WNV NS2B-NS3 inh, M1 agonist)
CCCc1cc(C(=O)NC2CCCC2)no1	AP complement 40
O=C(Cn1nnc(-c2ccccc2Cl)n1)NCc1ccc2c(c1)OCO2	none (no result: Ecoli tolC, M1 antag, AP complement, WNV NS2B-NS3 inh, M1 agonist)
N#C/C(=C\c1cccs1)Sc1nc2ccccc2s1	Ecoli tolC 70.0
COc1ccc(N2CCN(C(=O)c3cn(C)c(=O)c4c3c3ccccc3n4C)CC2)cc1	WNV NS2B-NS3 inh -3.8
CCOC(=O)CCc1c(C)nc2c(c(C)nn2C(C)(C)C)c1C	M1 antag 2.62
COc1cc(/C=C(/C#N)c2ccc(F)cc2)ccc1OCc1ccc(C(=O)O)o1	Ecoli tolC 100
CC(C)NC(=O)c1cccc(Cn2cc(Cl)cn2)c1	WNV NS2B-NS3 inh -3.59
O=c1cc(-c2ccccc2)[nH]n1-c1nc2ccccc2[nH]1	Ecoli WT expand 55.0 (no result: Ecoli tolC)
COC(=O)c1sccc1NC(=O)c1ccc(Cl)s1	Ecoli tolC 72
CC1CCN(S(=O)(=O)c2ccc3c(c2)oc(=O)n3CC(=O)N2c3ccccc3CC2C)CC1 (stereo not given)	none
CCOc1ccc(NS(=O)(=O)c2ccc(SC)cc2)cc1	Ecoli tolC 72.9
Cc1ccc(C)c(SCC(=O)Nc2nnc(-c3ccccc3)o2)c1	Ecoli tolC 99.5, M1 agonist 17.2
COc1ccccc1-c1nnc2sc(COc3ccc(Cl)cc3)nn12	Ecoli tolC 69.3
O=C(NCc1cccnc1)C1CCCN(Cc2cnn(-c3ccccc3)c2-n2cccc2)C1 (stereo not given)	none (no result: Ecoli tolC, M1 antag, AP complement, WNV NS2B-NS3 inh, M1 agonist)
COc1ccc(C)cc1NC(=O)C1CCN(S(=O)(=O)c2cccc3cccnc23)CC1	none
O=C(COc1ccccc1)Nc1cccc(-c2nnc(-c3ccccc3)o2)c1	none (no result: Ecoli WT expand)
Cc1ccc(-c2nc(CSCC(=O)N3CCN(C(=O)c4ccco4)CC3)c(C)o2)cc1	none
CCC(C)c1ccc(O)c(NC(=O)c2cccnc2)c1 (stereo not given)	none
COc1ccc2[nH]c(C(=O)O)c(CCNC(C)=O)c2c1	WNV NS2B-NS3 inh -4.1
COCCNC(=O)C(c1cccs1)N(C(=O)Cn1nnc2ccccc21)c1cccc(C(C)=O)c1 (stereo not given)	none
CCN(C1CCCCC1)S(=O)(=O)c1cc(C)ccc1OC	none
CN1CCN(CC(=O)N2CCn3c4c(c5cc(C6CCCCC6)ccc53)CCCC42)CC1 (stereo not given)	Ecoli tolC 100.0
Cc1ccc(C)c2[nH]c(=O)c(CN(CC3CCCO3)C(=O)NC3CCCCC3)cc12 (stereo not given)	none
COc1ccccc1NC(=O)c1[nH]c(C)c(C(C)=O)c1C	none
COc1ccccc1S(=O)(=O)Cc1ccc(C(=O)NCc2cccs2)o1	M1 antag 2.17
Cc1ccc(C(=O)N2CCN(c3cccc(Cl)c3)CC2)cc1C	Ecoli tolC 67.6
O=C(Nc1ccc(N2CCN(C(=O)c3ccco3)CC2)c(Cl)c1)c1c(F)c(F)c(F)c(F)c1F	Ecoli tolC 77
CC1(C)CC(=O)c2c(nc3ccccc3c2N)C1	none
Cc1ccc(C)c(C(=O)COC(=O)c2ccc(Br)o2)c1	M1 antag 2.16
O=C(O)C(c1ccccc1)N1CCCC1 (stereo not given)	none
CC1Cc2ccccc2N1C(=O)CSc1nnnn1C (stereo not given)	none (no result: Ecoli tolC, M1 antag, AP complement, WNV NS2B-NS3 inh, M1 agonist)
O=S(=O)(NC1CCCC1)c1ccc(S(=O)(=O)N(Cc2cccs2)CC2CCCO2)cc1 (stereo not given)	Ecoli tolC 63.5
CC1(C(=O)O)CCC(C(=O)Nc2ccc(S(N)(=O)=O)cc2)C1(C)C (stereo not given)	none

High-throughput results deposited in PubChem BioAssay by several laboratories.
